Reference: ChEMBL document CHEMBL4715736, “Identification of anticancer agents based on the thieno[2,3-b]pyridine and 1H-pyrazole molecular scaffolds” (2016)

Legend:
Type in all cases: functional
NCI-H522 [1] = assay: Growth inhibition of human NCI-H522 cells assessed as cell growth at 0.01 uM incubated for 48 hrs by sulforhodamine B assay relative to control; details: read-out: Activity
HCT-15 = assay: Growth inhibition of human HCT-15 cells assessed as cell growth at 0.01 uM incubated for 48 hrs by sulforhodamine B assay relative to control; details: read-out: Activity
LOX IMVI [2] = assay: Growth inhibition of human LOX IMVI cells assessed as cell growth at 0.01 uM incubated for 48 hrs by sulforhodamine B assay relative to control; details: read-out: Activity
SK-MEL-5 [3] = assay: Growth inhibition of human SK-MEL-5 cells assessed as cell growth at 0.01 uM incubated for 48 hrs by sulforhodamine B assay relative to control; details: read-out: Activity
MCF7 [4] = assay: Growth inhibition of human MCF7 cells assessed as cell growth at 0.01 uM incubated for 48 hrs by sulforhodamine B assay relative to control; details: read-out: Activity
MOLT-4 [5] = assay: Growth inhibition of human MOLT-4 cells assessed as cell growth at 0.1 uM incubated for 48 hrs by sulforhodamine B assay relative to control; details: read-out: Activity
SR [6] = assay: Growth inhibition of human SR cells assessed as cell growth at 0.1 uM incubated for 48 hrs by sulforhodamine B assay relative to control; details: read-out: Activity
NCI-H322M = assay: Growth inhibition of human NCI-H322M cells assessed as cell growth at 0.1 uM incubated for 48 hrs by sulforhodamine B assay relative to control; details: read-out: Activity
SNB-75 = assay: Growth inhibition of human SNB-75 cells assessed as cell growth at 0.1 uM incubated for 48 hrs by sulforhodamine B assay relative to control; details: read-out: Activity
LOX IMVI [7] = assay: Growth inhibition of human LOX IMVI cells assessed as cell growth at 0.1 uM incubated for 48 hrs by sulforhodamine B assay relative to control; details: read-out: Activity
M14 = assay: Growth inhibition of human M14 cells assessed as cell growth at 0.1 uM incubated for 48 hrs by sulforhodamine B assay relative to control; details: read-out: Activity
MOLT-4 [8] = assay: Growth inhibition of human MOLT-4 cells assessed as cell growth at 1 uM incubated for 48 hrs by sulforhodamine B assay relative to control; details: read-out: Activity
A549 = assay: Growth inhibition of human A549/ATCC cells assessed as cell growth at 1 uM incubated for 48 hrs by sulforhodamine B assay relative to control; details: read-out: Activity
Procedure, shortened: (§1)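 NCI Developmental Therapeutics Program NCI60 panel. Compounds that were active in the 10 µM one-dose screen went on to dose–response testing. Growth at each concentration is expressed relative to untreated control (100%). GI50 (concentration giving 50% of maximal inhibition of proliferation) and TGI (concentration giving total growth inhibition) were derived from the curves.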

NCI-H226 = assay: Growth inhibition of human NCI-H226 cells assessed as cell growth at 1 uM incubated for 48 hrs by sulforhodamine B assay relative to control; details: read-out: Activity
HT-29 = assay: Growth inhibition of human HT-29 cells assessed as cell growth at 1 uM incubated for 48 hrs by sulforhodamine B assay relative to control; details: read-out: Activity
SF-539 = assay: Growth inhibition of human SF-539 cells assessed as cell growth at 1 uM incubated for 48 hrs by sulforhodamine B assay relative to control; details: read-out: Activity
OVCAR-3 = assay: Growth inhibition of human OVCAR-3 cells assessed as cell growth at 1 uM incubated for 48 hrs by sulforhodamine B assay relative to control; details: read-out: Activity
SK-OV-3 = assay: Growth inhibition of human SK-OV-3 cells assessed as cell growth at 1 uM incubated for 48 hrs by sulforhodamine B assay relative to control; details: read-out: Activity
UO-31 = assay: Growth inhibition of human UO-31 cells assessed as cell growth at 1 uM incubated for 48 hrs by sulforhodamine B assay relative to control; details: read-out: Activity
MCF7 [9] = assay: Growth inhibition of human MCF7 cells assessed as cell growth at 1 uM incubated for 48 hrs by sulforhodamine B assay relative to control; details: read-out: Activity
SR [10] = assay: Growth inhibition of human SR cells assessed as cell growth at 100 uM incubated for 48 hrs by sulforhodamine B assay relative to control; details: read-out: Activity
KM12 = assay: Growth inhibition of human KM12 cells assessed as cell growth at 100 uM incubated for 48 hrs by sulforhodamine B assay relative to control; details: read-out: Activity
SF-295 = assay: Growth inhibition of human SF-295 cells assessed as cell growth at 100 uM incubated for 48 hrs by sulforhodamine B assay relative to control; details: read-out: Activity
Hs-578T = assay: Growth inhibition of human Hs-578T cells assessed as cell growth at 100 uM incubated for 48 hrs by sulforhodamine B assay relative to control; details: read-out: Activity
NCI-H522 [11] = assay: Growth inhibition of human NCI-H522 cells incubated for 48 hrs by sulforhodamine B assay
Procedure, shortened: (§2)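 NCI60 panel at the NCI Developmental Therapeutics Program. Only compounds active in the 10 µM screen went to dose-response testing. GI50, the concentration giving 50% of maximal inhibition of proliferation, and TGI, the concentration giving total growth inhibition, were derived from the dose-response curves.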

HCT-116 = assay: Growth inhibition of human HCT-116 cells incubated for 48 hrs by sulforhodamine B assay; procedure, shortened: as §2
SK-MEL-5 [12] = assay: Growth inhibition of human SK-MEL-5 cells incubated for 48 hrs by sulforhodamine B assay
Procedure, shortened: (§3)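 NCI DTP 60-line human tumour panel. Dose-response curves were run only for ligands active in the initial 10 µM screen. GI50 (concentration giving 50% of maximal inhibition of proliferation) and TGI (concentration giving total growth inhibition) were derived from these curves.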

NCI/ADR-RES = assay: Growth inhibition of human NCI/ADR-RES cells incubated for 48 hrs by sulforhodamine B assay; details: for CC50: read-out: LC50 (the source's name); procedure, shortened: as §2
CAKI-1 = assay: Growth inhibition of human CAKI-1 cells incubated for 48 hrs by sulforhodamine B assay; details: for CC50: read-out: LC50 (the source's name); procedure, shortened: as §1
T47D = assay: Growth inhibition of human T47D cells incubated for 48 hrs by sulforhodamine B assay; details: for CC50: read-out: LC50 (the source's name); procedure, shortened: as §3
MDA-MB-468 = assay: Growth inhibition of human MDA-MB-468 cells incubated for 48 hrs by sulforhodamine B assay; details: for CC50: read-out: LC50 (the source's name); procedure, shortened: as §2
U-251 = assay: Growth inhibition of human U-251 cells assessed as cell growth at 0.1 uM incubated for 48 hrs by sulforhodamine B assay relative to control; details: read-out: Activity

**Q.** Which results are given for `CCc1ccccc1NC(=O)c1sc2nc3c(cc2c1N)C(=O)CCC3`?
**A.** growth at 0.01 µM (NCI-H522 [1]): 106%; growth at 0.01 µM (HCT-15): 93%; growth at 0.01 µM (LOX IMVI [2]): 97%; growth at 0.01 µM (SK-MEL-5 [3]): 96%; growth at 0.01 µM (MCF7 [4]): 82%; growth at 0.1 µM (MOLT-4 [5]): 103%; growth at 0.1 µM (SR [6]): 96%; growth at 0.1 µM (NCI-H322M): 99%; growth at 0.1 µM (SNB-75): 73%; growth at 0.1 µM (LOX IMVI [7]): 95%; growth at 0.1 µM (M14): 78%; growth at 1 µM (MOLT-4 [8]): 66%; growth at 1 µM (A549): 39%; growth at 1 µM (NCI-H226): 63%; growth at 1 µM (HT-29): 13%; growth at 1 µM (SF-539): 11%; growth at 1 µM (OVCAR-3): 12%; growth at 1 µM (SK-OV-3): 30%; growth at 1 µM (UO-31): 50%; growth at 1 µM (MCF7 [9]): 17%; growth at 100 µM (SR [10]): 2%; growth at 100 µM (KM12): 13%; growth at 100 µM (SF-295): -2%; growth at 100 µM (Hs-578T): 15%; GI50 (NCI-H522 [11]): 0.502 µM; LC50 (NCI-H522 [11]): > 100 µM; TGI (NCI-H522 [11]): > 100 µM; GI50 (HCT-116): 0.483 µM; LC50 (concentration killing 50% of cells) (HCT-116): > 100 µM; TGI (HCT-116): > 100 µM; GI50 (SK-MEL-5 [12]): 0.282 µM; LC50 (SK-MEL-5 [12]): > 100 µM; TGI (SK-MEL-5 [12]): > 100 µM; GI50 (NCI/ADR-RES): 0.367 µM; TGI (NCI/ADR-RES): 39.2 µM; CC50 (NCI/ADR-RES): > 100 µM; GI50 (CAKI-1): 0.504 µM; TGI (CAKI-1): > 100 µM; CC50 (CAKI-1): > 100 µM; GI50 (T47D): 0.431 µM; TGI (T47D): ≥ 100 µM; CC50 (T47D): > 100 µM; GI50 (MDA-MB-468): 0.209 µM; TGI (MDA-MB-468): 44.7 µM; CC50 (MDA-MB-468): > 100 µM

**Q.** How did the growth at 0.01 µM (NCI-H522 [1]) turn out when `Cc1ccc(NC(=O)c2sc3nc4c(cc3c2N)C(=O)CCC4)cc1C` was run?
**A.** 100%

**Q.** And the growth at 0.01 µM (HCT-15)?
**A.** 95%

**Q.** What about the growth at 0.01 µM (LOX IMVI [2]) of the same molecule?
**A.** 97%

**Q.** What about the growth at 0.01 µM (SK-MEL-5 [3]) of the same molecule?
**A.** 95%

**Q.** And the growth at 0.01 µM (MCF7 [4])?
**A.** 89%

**Q.** What about the growth at 0.1 µM (MOLT-4 [5]) of the same molecule?
**A.** 106%

**Q.** And the growth at 0.1 µM (SR [6])?
**A.** 108%

**Q.** What about the growth at 0.1 µM (NCI-H322M) of the same molecule?
**A.** 94%

**Q.** And the growth at 0.1 µM (SNB-75)?
**A.** 70%

**Q.** And the growth at 0.1 µM (U-251)?
**A.** 92%

**Q.** What about the growth at 0.1 µM (LOX IMVI [7]) of the same molecule?
**A.** 98%

**Q.** What about the growth at 0.1 µM (M14) of the same molecule?
**A.** 86%

**Q.** What about the growth at 1 µM (MOLT-4 [8]) of the same molecule?
**A.** 82%

**Q.** And the growth at 1 µM (A549)?
**A.** 40%

**Q.** What about the growth at 1 µM (NCI-H226) of the same molecule?
**A.** 68%

**Q.** What about the growth at 1 µM (HT-29) of the same molecule?
**A.** 14%

**Q.** And the growth at 1 µM (SF-539)?
**A.** 21%

**Q.** And the growth at 1 µM (OVCAR-3)?
**A.** 3%

**Q.** What about the growth at 1 µM (SK-OV-3) of the same molecule?
**A.** 29%

**Q.** What about the growth at 1 µM (UO-31) of the same molecule?
**A.** 42%

**Q.** What about the growth at 1 µM (MCF7 [9]) of the same molecule?
**A.** 18%

**Q.** And the growth at 100 µM (SR [10])?
**A.** -14%

**Q.** And the growth at 100 µM (KM12)?
**A.** 9%

**Q.** And the growth at 100 µM (SF-295)?
**A.** 12%

**Q.** What about the growth at 100 µM (Hs-578T) of the same molecule?
**A.** 17%

**Q.** What about the GI50 (NCI-H522 [11]) of the same molecule?
**A.** 0.256 µM

**Q.** What about the LC50 (NCI-H522 [11]) of the same molecule?
**A.** > 100 µM

**Q.** What about the TGI (NCI-H522 [11]) of the same molecule?
**A.** 20 µM

**Q.** What about the GI50 (HCT-116) of the same molecule?
**A.** 0.527 µM

**Q.** What about the LC50 (concentration killing 50% of cells) (HCT-116) of the same molecule?
**A.** > 100 µM

**Q.** And the TGI (HCT-116)?
**A.** > 100 µM

**Q.** What about the GI50 (SK-MEL-5 [12]) of the same molecule?
**A.** 0.376 µM

**Q.** And the LC50 (SK-MEL-5 [12])?
**A.** ≥ 100 µM

**Q.** And the TGI (SK-MEL-5 [12])?
**A.** 16.4 µM

**Q.** What about the GI50 (NCI/ADR-RES) of the same molecule?
**A.** 0.658 µM

**Q.** What about the TGI (NCI/ADR-RES) of the same molecule?
**A.** > 100 µM

**Q.** And the CC50 (NCI/ADR-RES)?
**A.** > 100 µM

**Q.** And the TGI (CAKI-1)?
**A.** > 100 µM

**Q.** What about the CC50 (CAKI-1) of the same molecule?
**A.** > 100 µM

**Q.** What about the GI50 (T47D) of the same molecule?
**A.** 0.444 µM

**Q.** And the TGI (T47D)?
**A.** ≥ 100 µM

**Q.** And the CC50 (T47D)?
**A.** > 100 µM

**Q.** What about the GI50 (MDA-MB-468) of the same molecule?
**A.** 0.229 µM

**Q.** And the CC50 (MDA-MB-468)?
**A.** > 100 µM
